Test results: ChEMBL document CHEMBL1129653, “Synthesis and quantitative structure-activity relationship of a novel series of small conductance Ca(2+)-activated K+ channel blockers related to dequalinium” (J Med Chem, 1996)

Key:
[1] = Equieffective molar ratio of compound to inhibit hyperpolarization in cultured rat sympathetic neurons; type: functional, Sympathetic neuron
How it was run: (§1)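 Rat sympathetic neurons dissociated, plated on laminin-coated dishes and cultured 3–10 days, then perfused with physiological salt solution (mM: NaCl 118, KCl 4.8, CaCl2 2.5). AHP inhibition taken as the peak difference between control and blocker records, as % of control AHP. Dequalinium reference run in each series. EMR is test-compound IC50 divided by dequalinium IC50 from the same experiment; IC50 by Hill fit, ≥3 cells.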

[2] = molecular target: T1, Small conductance calcium-activated potassium channel (Rattus norvegicus, UniProt P70604+P70606+P70605); assay: SKCa-blocking activity by its ability to inhibit after hyperpolarization (AHP) in cultured rat sympathetic neurons; type: functional, cell-based; details: sympathetic neuron
How it was run: (§2)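 AHP block was the peak of the digitally subtracted control-minus-drug record, as % of control AHP at the same time point. IC50 came from a Hill equation fit over at least three cells. Test concentrations above 10–30 µM were generally avoided.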

[3] = Equieffective molar ratio of compound to inhibit hyperpolarization in cultured rat sympathetic neurons; No activity up to this concentration; type: functional, Sympathetic neuron; how it was run: as §1
[4] = molecular target: T1, Small conductance calcium-activated potassium channel; assay: SKCa-blocking activity as inhibitino of after hyperpolarization (AHP) in cultured rat sympathetic neurons; No activity at maximal dose used; type: functional, cell-based; details: sympathetic neuron
How it was run: as §2, with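 “Cultured rat sympathetic neurons (laminin-coated dishes, 3–10 days) were perfused with physiological salt solution (mM: NaCl 118, KCl 4.8, CaCl2 2.5). AHP block” for “AHP block”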

[5] = molecular target: T1, Small conductance calcium-activated potassium channel; assay: SKCa-blocking activity as inhibition of after hyperpolarization (AHP) in cultured rat sympathetic neurons; Insufficient activity at maximal dose used; type: functional, cell-based; details: sympathetic neuron
How it was run: as §2, with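 “Cultured rat sympathetic neurons (laminin-coated dishes, 3–10 days) were perfused with physiological salt solution (mM: NaCl 118, KCl 4.8, CaCl2 2.5). AHP block” for “AHP block”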

[6] = Equieffective molar ratio of compound to inhibit hyperpolarization in cultured rat sympathetic neurons; Insufficient activity up to this concentration to determine; type: functional, Sympathetic neuron; how it was run: as §1

Row | SMILES | IC50 [2] | Ratio [1] | further results
1 | c1ccc2c(NCCCCCCCCCCNc3ccnc4ccccc34)ccnc2c1 | – | 3.5 | –
2 | Cc1cc(NCCCCCCCCCCCCNc2cc(C)[n+](Cc3ccccc3)c3ccccc23)c2ccccc2[n+]1Cc1ccccc1 | 2400 nM | 4 | –
3 | C[n+]1ccc(NCCCCCCCCNc2cc[n+](C)c3ccccc23)c2ccccc21 | 2700 nM | 3.1 | –
4 | c1ccc2c(CCCCCCCCCCCCc3ccnc4ccccc34)ccnc2c1 | – | – | Ratio [3]: >10; IC50 [4]: > 10000 nM
5 | c1ccc2c(SCCCCCCCCCCSc3ccnc4ccccc34)ccnc2c1 | – | – | IC50 [5]: > 10000 nM; Ratio [6]: >10
6 | Cc1cc(NCCCCCCCCCCNc2cc(C)[n+](CCC(c3ccccc3)c3ccccc3)c3ccccc23)c2ccccc2[n+]1CCC(c1ccccc1)c1ccccc1 | 4300 nM | 6.2 | –
7 | Cc1cc(NCCCCCCCCCCNc2cc(C)[n+](Cc3ccccc3)c3ccccc23)c2ccccc2[n+]1Cc1ccccc1 | 400 nM | 0.6 | –
8 | C[n+]1ccc(NCCCCCCCCCCNc2cc[n+](C)c3cc(Cl)ccc23)c2ccc(Cl)cc21 | 1300 nM | 1.5 | –
9 | COc1cc(C[n+]2c(C)cc(NCCCCCCCCCCNc3cc(C)[n+](Cc4cc(OC)cc(OC)c4)c4ccccc34)c3ccccc32)cc(OC)c1 | 1700 nM | 2.1 | –
10 | COc1cc(C[n+]2c(C)cc(NCCCCCCCCCCNc3cc(C)nc4ccccc34)c3ccccc32)cc(OC)c1 | 750 nM | 1.2 | –
11 | Cc1cc(NCCCCCCCCCCCCNc2cc(C)[n+](Cc3ccccc3)c3ccccc23)c2ccccc2n1 | 4400 nM | 8 | –
12 | Cc1cc(NCCCCCCCCCCNc2cc(C)[n+](Cc3ccccc3)c3ccccc23)c2ccccc2n1 | 1300 nM | 2.4 | –
13 | c1ccc(C[n+]2ccc(NCCCCCCCCCCNc3cc[n+](Cc4ccccc4)c4ccccc34)c3ccccc32)cc1 | 700 nM | 1 | –
14 | Cc1cc(N)c2ccccc2[n+]1CCCCCCCCCC[n+]1c(C)cc(N)c2ccccc21.[Cl-].[Cl-] [DEQUALINIUM CHLORIDE] | 1000 nM | – | –

Now from value to molecule, other results behind:

Row | IC50 [2] | SMILES | Ratio [1] | further results
15 | 18000 nM | c1ccc2c(OCCCCCCCCCCOc3ccnc4ccccc34)ccnc2c1 | 16 | –
16 | 40000 nM | C[n+]1ccc(CCCCCCCCCCc2cc[n+](C)c3ccccc23)c2ccccc21 | 26 | –
17 | 3900 nM | C[n+]1ccc(CCCCCCCCCCCCc2cc[n+](C)c3ccccc23)c2ccccc21 | 5.9 | –
18 | 2100 nM | C[n+]1ccc(NCCCCCCCCCCNc2cc[n+](C)c3ccccc23)c2ccccc21 | 1.9 | –
19 | 6800 nM | C[n+]1ccc(OCCCCCCCCCCOc2cc[n+](C)c3ccccc23)c2ccccc21 | 7.2 | –
20 | 3800 nM | Cc1cc(NCCCCCCCCCCCCNc2cc(C)nc3ccccc23)c2ccccc2n1 | 7.1 | –
21 | 3700 nM | C[n+]1ccc(SCCCCCCCCCCSc2cc[n+](C)c3ccccc23)c2ccccc21 | 6.2 | –
22 | 2500 nM | Cc1cc(NCCCCCCCCCCNc2cc(C)nc3ccccc23)c2ccccc2n1 [QUINDECAMINE] | 3.6 | –
